The source of these data is ChEMBL document CHEMBL1136968, “Structurally simple inhibitors of lanosterol 14alpha-demethylase are efficacious in a rodent model of acute Chagas disease” (J Med Chem, 2009).

A short description of series [1]: Toxicity against mouse 3T3 cells by resazurin assay. The class given is cell-based. To be noted: NIH3T3 cells. In short, it runs like this:
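Murine 3T3 fibroblasts screened separately from the parasites. Host-cell growth was quantified by resazurin read-out and EC50 determined.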
In general terms: Resazurin is reduced to fluorescent resorufin, in cell work by metabolically active cells.

In the next series the test system is Trypanosoma cruzi. The series is described as follows: Antitrypanosomal activity against Trypanosoma cruzi Tulahuen amastigotes in mouse 3T3 cells by beta-galactosidase reporter gene assay. Particulars: NIH3T3. The series is classed as functional, organism-based. In short, it runs like this:
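Tulahuen strain (TCII lineage) grown as intracellular amastigotes in murine 3T3 fibroblasts in 96-well plates. EC50 determined from triplicate screens. Standard errors within assays stayed below 15%.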
(In general: Reporter assays use an easily measured gene product as a stand-in for the process of interest.)

Some results are limits rather than exact numbers.

The term EC50 denotes the concentration giving half of the maximal effect. Read a high EC50 as weaker potency. On to `COC(=O)c1ccc(NCc2cncn2Cc2ccc(Br)cc2)cc1-c1ccccc1`, for which the concentration giving a half-maximal response (EC50) in series [1] is greater than 10 µM; with Trypanosoma cruzi, 0.02 µM.

Turning to `Clc1ccc(NCc2cncn2Cc2ccc(-c3ccccc3)cc2)cc1-c1ccccc1`, the EC50 in series [1] was greater than 1 µM; in the series on Trypanosoma cruzi it was 0.006 µM. In the case of `CNC(=O)c1ccc(NCc2cncn2Cc2ccc(-c3ccccc3)cc2)cc1-c1ccccc1`, the EC50 in series [1] was greater than 1 µM; with Trypanosoma cruzi it was 0.0024 µM. With `COC(=O)c1ccc(NCc2cncn2Cc2ccc(N)cc2)cc1-c1ccccc1`, the EC50 in series [1] is greater than 10 µM; in the series on Trypanosoma cruzi, 0.25 µM.

Turning to `Cc1cccc(-c2cccc(NCc3cncn3Cc3ccccc3)c2)c1`, the EC50 in series [1] was greater than 1 µM; in the series with Trypanosoma cruzi it was 0.55 µM. `COc1ccc(NCc2cncn2Cc2ccc(-c3ccccc3)cc2)cc1-c1ccccc1`: the EC50 in series [1] is greater than 1 µM; in the series on Trypanosoma cruzi, 0.007 µM. For `COC(=O)c1ccc(NCc2cncn2Cc2ccc(C#N)cc2)cc1-c1ccccc1`, the EC50 in series [1] was greater than 10 µM; with Trypanosoma cruzi, 0.025 µM. As to `Cc1cccc(-c2cccc(NCc3cncn3Cc3ccccc3)c2)c1C`, the figures for the EC50 (in series [1]; in the series on Trypanosoma cruzi) were greater than 1 µM and 0.26 µM, respectively. The matching figures for `c1ccc(-c2ccc(Cn3cncc3CNc3ccc(-c4ccccc4)c(-c4ccccc4)c3)cc2)cc1`: greater than 10 µM and 0.08 µM. As to `COC(=O)c1ccc(NCc2cncn2Cc2ccccc2)cc1-c1ccccc1`, the EC50 in series [1] is greater than 1 µM; in the series on Trypanosoma cruzi, 0.08 µM.

With `CN(C)c1ccc(NCc2cncn2Cc2ccc(-c3ccccc3)cc2)cc1-c1ccccc1`, the EC50 in series [1] was greater than 1 µM; in the series with Trypanosoma cruzi it was 0.02 µM. The matching figures for `COC(=O)c1ccc(NCc2cncn2Cc2ccc(F)cc2F)cc1-c1ccccc1`: greater than 1 µM and 0.021 µM. Regarding `Cc1ccccc1-c1cccc(NCc2cncn2Cc2ccccc2)c1`, the EC50 is greater than 1 µM in series [1] and 0.23 µM in the series on Trypanosoma cruzi. As to `CN(C)C(=O)c1ccc(NCc2cncn2Cc2ccc(-c3ccccc3)cc2)cc1-c1ccccc1`, the EC50 was greater than 1 µM in series [1] and 0.0093 µM with Trypanosoma cruzi. As to `COC(=O)c1ccc(NCc2cncn2Cc2ccccc2C)cc1-c1ccccc1`, the EC50 was determined as 10 µM in series [1] and 1 µM in the series with Trypanosoma cruzi. On the same counts, the results for `N#Cc1ccc(NCc2cncn2Cc2ccc(-c3ccccc3)cc2N)cc1-c1ccccc1` are greater than 1 µM and 0.0015 µM. For the compound `CCc1ccc(Cn2cncc2CNc2ccc(-c3nc4ccccc4s3)c(-c3ccccc3)c2)cc1`, the EC50 was greater than 1 µM in series [1] and 0.11 µM in the series on Trypanosoma cruzi. On the same counts, the results for `CC(=O)c1ccc(NCc2cncn2Cc2ccc(-c3ccccc3)cc2)cc1-c1ccccc1` are greater than 10 µM and 0.04 µM. The matching figures for `COC(=O)c1ccc(NCc2cncn2Cc2ccc(-c3ccccc3)cc2)cc1-c1ccccc1`: greater than 1 µM and 0.0005 µM.

In the case of `c1ccc(Cn2cncc2CNc2cccc(-c3ccccc3)c2)cc1`, the values for the EC50 (in series [1]; in the series with Trypanosoma cruzi) were greater than 0.75 µM and 0.36 µM, respectively. For the compound `COC(=O)c1ccc(NCc2cncn2Cc2ccccc2C#N)cc1-c1ccccc1`, the EC50 in series [1] stood at 25 µM; in the series on Trypanosoma cruzi, 0.2 µM. On the same counts, the results for `Clc1ccc(Cn2cncc2CNc2cccc(-c3ccccc3)c2)cc1` are 10 µM and 0.08 µM. For the compound `COC(=O)c1ccc(NCc2cncn2Cc2ccc(-c3ccccc3)cc2)cc1`, the EC50 is greater than 10 µM in series [1] and 0.08 µM in the series on Trypanosoma cruzi. For `c1ccc(Cn2cncc2CNc2cccc(-c3ccncc3)c2)cc1`, the EC50 in series [1] is greater than 1 µM; with Trypanosoma cruzi it was 0.51 µM.

Consider `CCC(=O)c1ccc(NCc2cncn2Cc2ccc(-c3ccccc3)cc2)cc1-c1ccccc1`, for which the EC50 in series [1] was greater than 10 µM; in the series on Trypanosoma cruzi, 0.04 µM. Regarding `COC(=O)c1ccc(NCc2cncn2Cc2ccccc2Cl)cc1-c1ccccc1`, the EC50 in series [1] was determined as 10 µM; in the series on Trypanosoma cruzi, 0.1 µM. Turning to `CS(=O)(=O)c1ccc(Cn2cncc2CNc2ccc(-c3nc4ccccc4s3)c(-c3ccccc3)c2)cc1`, the EC50 (in series [1]; in the series with Trypanosoma cruzi) was greater than 1 µM throughout.

`COC(=O)c1ccc(NCc2cncn2Cc2ccc(C)cc2)cc1-c1ccccc1`: the EC50 in series [1] came to 50 µM; with Trypanosoma cruzi, 0.005 µM. For the compound `COC(=O)c1ccc(NCc2cncn2Cc2ccc(OC)cc2)cc1-c1ccccc1`, the EC50 in the series with Trypanosoma cruzi worked out at 0.025 µM. For the compound `O=C(c1ccc(NCc2cncn2Cc2ccc(-c3ccccc3)cc2)cc1-c1ccccc1)N1CCCCC1`, the results for the EC50 (in series [1]; in the series on Trypanosoma cruzi) were greater than 1 µM and 0.024 µM, respectively. On to `Cc1cccc(-c2cc(NCc3cncn3Cc3ccc(-c4ccccc4)cc3)ccc2-c2nc3ccccc3s2)c1C`, for which the EC50 in series [1] is greater than 1 µM; in the series with Trypanosoma cruzi, 0.064 µM. The matching figures for `COC(=O)c1ccc(NCc2cncn2Cc2ccc(Cl)cc2)cc1-c1ccccc1`: 25 µM and 0.005 µM. With `c1ccc(-c2ccc(Cn3cncc3CNc3ccc(-c4cc5ccccc5o4)c(-c4ccccc4)c3)cc2)cc1`, the figures for the EC50 (in series [1]; with Trypanosoma cruzi) were greater than 10 µM and 0.04 µM, respectively. `CC(C)c1ccc(Cn2cncc2CNc2ccc(-c3nc4ccccc4s3)c(-c3ccccc3)c2)cc1`: the EC50 was greater than 1 µM in series [1] and 0.54 µM with Trypanosoma cruzi. The matching figures for `COC(=O)c1ccc(NCc2cncn2Cc2cccc(C)c2)cc1-c1ccccc1`: greater than 10 µM and 0.02 µM. Take `Clc1ccc(Cn2cncc2CNc2ccc(-c3nc4ccccc4s3)c(-c3ccccc3)c2)cc1`: the EC50 in series [1] was greater than 1 µM; in the series on Trypanosoma cruzi it was 0.25 µM. For `Nc1cc(-c2ccccc2)ccc1Cn1cncc1CNc1ccc(-c2cncs2)c(-c2ccccc2)c1`, the EC50 in series [1] was greater than 1 µM; with Trypanosoma cruzi, 0.01 µM.

Regarding `c1ccc(-c2ccc(Cn3cncc3CNc3ccc(-c4noc5ccccc45)c(-c4ccccc4)c3)cc2)cc1`, the EC50 was greater than 10 µM in series [1] and 0.01 µM in the series on Trypanosoma cruzi. In the case of `c1ccc(-c2ccc(Cn3cncc3CNc3ccc(-c4onc5ccccc45)c(-c4ccccc4)c3)cc2)cc1`, the EC50 in series [1] was greater than 10 µM; with Trypanosoma cruzi it was 0.05 µM.

Regarding `CCOC(=O)c1ccc(NCc2cncn2Cc2ccc(-c3ccccc3)cc2)cc1-c1ccccc1`, the results for the EC50 (in series [1]; in the series with Trypanosoma cruzi) were greater than 10 µM and 0.01 µM, respectively. Take `Cc1ccccc1-c1ccc(Cn2cncc2CNc2ccc(-c3nc4ccccc4s3)c(-c3ccccc3)c2)cc1`: the values for the EC50 (in series [1]; in the series on Trypanosoma cruzi) were greater than 1 µM and 0.12 µM, respectively. In the case of `COC(=O)c1ccc(NCc2cncn2Cc2cccc([N+](=O)[O-])c2)cc1-c1ccccc1`, the EC50 in series [1] was greater than 10 µM; in the series with Trypanosoma cruzi, 0.03 µM.

`Cc1ccc(Cn2cncc2CNc2cccc(-c3ccccc3)c2)cc1`: the values for the EC50 (in series [1]; in the series on Trypanosoma cruzi) were 10 µM and 0.1 µM, respectively.

With `c1ccc(-c2ccc(Cn3cncc3CNc3ccccc3-c3ccccc3)cc2)cc1`, the EC50 in series [1] is greater than 10 µM; with Trypanosoma cruzi, 0.08 µM. Consider `c1ccc(-c2ccc(Cn3cncc3CNc3ccc(N4CCCCC4)c(-c4ccccc4)c3)cc2)cc1`, for which the EC50 is greater than 1 µM in series [1] and 0.023 µM in the series on Trypanosoma cruzi. With `c1ccc(-c2ccc(Cn3cncc3CNc3ccc(-c4ccccc4)cc3)cc2)cc1`, the EC50 in series [1] is greater than 10 µM; with Trypanosoma cruzi, 0.2 µM.

In the case of `Cc1ccccc1-c1cc(NCc2cncn2Cc2ccc(-c3ccccc3)cc2)ccc1-c1nc2ccccc2s1`, the EC50 in series [1] is greater than 1 µM; in the series on Trypanosoma cruzi, 0.031 µM. Regarding `c1ccc(-c2ccc(Cn3cncc3CNc3ccc(N4CCCC4)c(-c4ccccc4)c3)cc2)cc1`, the EC50 was greater than 1 µM in series [1] and 0.022 µM with Trypanosoma cruzi. On to `COC(=O)c1ccc(NCc2cncn2Cc2cccc(C(C)(C)C)c2)cc1-c1ccccc1`, for which the EC50 is greater than 1 µM in series [1] and 0.475 µM with Trypanosoma cruzi. With `COC(=O)c1ccc(NCc2cncn2Cc2ccccc2N)cc1-c1ccccc1`, the EC50 in series [1] was determined as 25 µM; in the series with Trypanosoma cruzi it was 0.005 µM.

For the compound `c1ccc(-c2ccc(Cn3cncc3CNc3cccc(-c4ccccc4)c3)cc2)cc1`, the EC50 in series [1] came to 10 µM; in the series on Trypanosoma cruzi it was 0.01 µM.

Take `COC(=O)c1ccc(NCc2cncn2Cc2cccc(N)c2)cc1-c1ccccc1`: the EC50 in series [1] was greater than 10 µM; with Trypanosoma cruzi, 0.13 µM.

As for `COC(=O)c1ccc(NCc2cncn2Cc2ccccc2[N+](=O)[O-])cc1-c1ccccc1`, the results for the EC50 (in series [1]; in the series with Trypanosoma cruzi) were 10 µM and 0.1 µM, respectively.

For `c1ccc(-c2ccc(Cn3cncc3CNc3ccc(-c4nc5ccccc5o4)c(-c4ccccc4)c3)cc2)cc1`, the EC50 in series [1] is greater than 10 µM; in the series on Trypanosoma cruzi, 0.1 µM. As for `COc1ccc(NCc2cncn2Cc2ccc(-c3ccccc3)cc2N)cc1-c1ccccc1`, the concentration giving a half-maximal response (EC50) in series [1] is greater than 1 µM; in the series with Trypanosoma cruzi, 0.0008 µM. As to `Fc1ccc(Cn2cncc2CNc2ccc(-c3nc4ccccc4s3)c(-c3ccccc3)c2)c(F)c1`, the EC50 in series [1] was greater than 1 µM; in the series on Trypanosoma cruzi it was 0.42 µM. As to `COC(=O)c1ccc(NCc2cncn2Cc2cccc(C#N)c2)cc1-c1ccccc1`, the EC50 in series [1] was greater than 10 µM; in the series on Trypanosoma cruzi it was 0.1 µM. `COC(=O)c1ccc(NCc2cncn2Cc2cccc(Br)c2)cc1-c1ccccc1`: the results for the EC50 (in series [1]; in the series with Trypanosoma cruzi) were greater than 10 µM and 0.02 µM, respectively. Consider `c1ccc(-c2ccc(Cn3cncc3CNc3ccc(-c4ccc[nH]4)c(-c4ccccc4)c3)cc2)cc1`, for which the EC50 is greater than 10 µM in series [1] and 0.1 µM in the series on Trypanosoma cruzi. The matching figures for `COC(=O)c1ccc(NCc2cncn2Cc2cccc(Cl)c2)cc1-c1ccccc1`: greater than 10 µM and 0.02 µM. For the compound `COC(=O)c1ccc(NCc2cncn2Cc2ccc([N+](=O)[O-])cc2)cc1-c1ccccc1`, the EC50 in series [1] was greater than 10 µM; in the series on Trypanosoma cruzi, 0.1 µM. The matching figures for `O=[N+]([O-])c1ccc(Cn2cncc2CNc2cccc(-c3ccccc3)c2)cc1`: 10 µM and 0.1 µM. Turning to `CC(C)c1cccc(NCc2cncn2Cc2ccccc2)c1`, the concentration giving a half-maximal response (EC50) (in series [1]; with Trypanosoma cruzi) was greater than 1 µM throughout. Consider `N#Cc1ccc(NCc2cncn2Cc2ccc(-c3ccccc3)cc2)cc1-c1ccccc1`, for which the EC50 in series [1] was greater than 1 µM; in the series with Trypanosoma cruzi, 0.0013 µM.

Consider `COC(=O)c1ccc(NCc2cncn2Cc2ccccc2Br)cc1-c1ccccc1`, for which the EC50 in series [1] is 10 µM; with Trypanosoma cruzi, 0.1 µM.
